Measured values from publication PMC9482816 (Journal of medicinal chemistry, 2022).
Entries after “also recorded” stand apart in the source; their conditions may differ.

What was measured:
[1] = system: H3K9me2 level in MDA-MB-231 cells; experiment: Western blot analysis for H3K9me2 in MDA-MB-231 cells; assay type: cell-based; settings: 0.2, 1, or 5 μM for 24, 48, or 72 h
[2] = system: H3K9me2 level in K562 cells; experiment: Western blot analysis for H3K9me2 in K562 cells; assay type: cell-based; settings: treated for 48 h
[3] = target: T1, G9a (Homo sapiens, UniProt Q96KQ7); experiment: Mass spectrometry based analysis of G9a-inhibitor adduct formation; assay type: binding; settings: for covalent modification of G9a (MS-based analysis, in words): after 1 h of incubation
T1 sequence (Q96KQ7 913-1193): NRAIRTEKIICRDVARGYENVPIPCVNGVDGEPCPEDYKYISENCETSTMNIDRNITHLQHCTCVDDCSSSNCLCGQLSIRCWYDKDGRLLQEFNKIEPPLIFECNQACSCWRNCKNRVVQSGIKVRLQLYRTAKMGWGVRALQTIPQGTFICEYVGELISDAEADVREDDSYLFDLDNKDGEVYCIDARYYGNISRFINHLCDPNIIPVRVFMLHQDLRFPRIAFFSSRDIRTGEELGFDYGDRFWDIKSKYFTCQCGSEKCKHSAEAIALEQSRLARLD
How it was run: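 Purified human G9a catalytic domain (residues 913–1193), 5 μM in 50 mM Tris-HCl pH 7.5, 150 mM NaCl, incubated 1 h at room temperature with 50 μM test compound or DMSO. Intact protein analysed by electrospray LC/TOF mass spectrometry. Protein–inhibitor adduct quantified from the mass shift over unmodified G9a (34 314 Da).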

[4] = target: T2, GLP (Homo sapiens, UniProt Q9H9B1); experiment: Isothermal titration calorimetry; assay type: binding; settings: ITC
T2 sequence (Q9H9B1 982-1266): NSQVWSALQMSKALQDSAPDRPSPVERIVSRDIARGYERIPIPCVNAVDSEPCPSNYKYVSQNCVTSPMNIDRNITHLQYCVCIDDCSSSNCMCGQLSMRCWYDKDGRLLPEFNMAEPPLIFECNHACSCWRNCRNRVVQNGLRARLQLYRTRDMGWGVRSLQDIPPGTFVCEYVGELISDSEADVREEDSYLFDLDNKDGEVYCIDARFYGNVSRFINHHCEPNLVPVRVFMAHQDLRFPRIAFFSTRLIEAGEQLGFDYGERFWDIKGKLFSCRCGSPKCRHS

[5] = target: T3, G9a (Homo sapiens, UniProt Q96KQ7); experiment: Radioactivity-based scintillation proximity biochemical assay, G9a; settings: preincubation 5, 15, 45 min
T3 sequence (Q96KQ7 1-1210): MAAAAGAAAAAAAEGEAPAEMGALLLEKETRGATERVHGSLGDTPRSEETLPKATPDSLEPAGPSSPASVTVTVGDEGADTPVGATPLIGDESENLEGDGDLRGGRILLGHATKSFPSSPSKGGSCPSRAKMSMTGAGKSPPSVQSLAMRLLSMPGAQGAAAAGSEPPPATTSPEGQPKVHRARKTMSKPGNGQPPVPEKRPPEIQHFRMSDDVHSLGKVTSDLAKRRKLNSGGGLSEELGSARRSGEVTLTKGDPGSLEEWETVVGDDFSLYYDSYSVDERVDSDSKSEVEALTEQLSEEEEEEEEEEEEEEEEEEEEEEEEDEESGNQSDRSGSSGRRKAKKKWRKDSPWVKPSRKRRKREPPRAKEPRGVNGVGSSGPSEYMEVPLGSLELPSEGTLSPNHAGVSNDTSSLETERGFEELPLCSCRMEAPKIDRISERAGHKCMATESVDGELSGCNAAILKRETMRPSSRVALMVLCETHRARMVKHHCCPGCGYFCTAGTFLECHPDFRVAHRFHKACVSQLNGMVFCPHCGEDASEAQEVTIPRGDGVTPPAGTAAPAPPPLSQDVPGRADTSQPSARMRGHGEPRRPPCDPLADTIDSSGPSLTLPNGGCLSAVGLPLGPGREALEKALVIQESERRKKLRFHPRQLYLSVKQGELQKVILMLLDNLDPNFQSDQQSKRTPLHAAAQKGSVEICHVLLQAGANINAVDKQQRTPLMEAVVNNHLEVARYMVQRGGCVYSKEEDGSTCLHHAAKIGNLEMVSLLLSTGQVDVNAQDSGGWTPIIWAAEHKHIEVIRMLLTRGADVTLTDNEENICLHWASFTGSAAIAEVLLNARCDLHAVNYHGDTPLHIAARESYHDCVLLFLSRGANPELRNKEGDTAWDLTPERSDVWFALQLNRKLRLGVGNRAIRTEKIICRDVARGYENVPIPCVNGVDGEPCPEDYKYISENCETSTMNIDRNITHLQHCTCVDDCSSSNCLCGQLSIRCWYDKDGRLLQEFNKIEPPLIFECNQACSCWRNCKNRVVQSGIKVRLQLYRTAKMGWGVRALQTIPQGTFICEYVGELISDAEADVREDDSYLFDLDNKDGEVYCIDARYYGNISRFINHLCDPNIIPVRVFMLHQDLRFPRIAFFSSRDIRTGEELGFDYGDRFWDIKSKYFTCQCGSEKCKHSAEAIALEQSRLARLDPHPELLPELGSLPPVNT
How it was run: (§1)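 Tritiated methyl transfer from SAM to H3 peptide, read by scintillation proximity. Enzymes are recombinant human catalytic domains: G9a (913–1193) and GLP (982–1266), each at 5 nM. Substrate is H3 peptide at 0.05 μM and SAM cofactor at 1 μM. Test compound is preincubated with enzyme for 5, 15 or 45 min. Run by a contract lab in four replicates.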

[6] = target: T4, GLP (Homo sapiens, UniProt Q9H9B1); experiment: Radioactivity-based scintillation proximity biochemical assay, GLP; settings: preincubation 5, 15, 45 min
T4 sequence (Q9H9B1 1-1298): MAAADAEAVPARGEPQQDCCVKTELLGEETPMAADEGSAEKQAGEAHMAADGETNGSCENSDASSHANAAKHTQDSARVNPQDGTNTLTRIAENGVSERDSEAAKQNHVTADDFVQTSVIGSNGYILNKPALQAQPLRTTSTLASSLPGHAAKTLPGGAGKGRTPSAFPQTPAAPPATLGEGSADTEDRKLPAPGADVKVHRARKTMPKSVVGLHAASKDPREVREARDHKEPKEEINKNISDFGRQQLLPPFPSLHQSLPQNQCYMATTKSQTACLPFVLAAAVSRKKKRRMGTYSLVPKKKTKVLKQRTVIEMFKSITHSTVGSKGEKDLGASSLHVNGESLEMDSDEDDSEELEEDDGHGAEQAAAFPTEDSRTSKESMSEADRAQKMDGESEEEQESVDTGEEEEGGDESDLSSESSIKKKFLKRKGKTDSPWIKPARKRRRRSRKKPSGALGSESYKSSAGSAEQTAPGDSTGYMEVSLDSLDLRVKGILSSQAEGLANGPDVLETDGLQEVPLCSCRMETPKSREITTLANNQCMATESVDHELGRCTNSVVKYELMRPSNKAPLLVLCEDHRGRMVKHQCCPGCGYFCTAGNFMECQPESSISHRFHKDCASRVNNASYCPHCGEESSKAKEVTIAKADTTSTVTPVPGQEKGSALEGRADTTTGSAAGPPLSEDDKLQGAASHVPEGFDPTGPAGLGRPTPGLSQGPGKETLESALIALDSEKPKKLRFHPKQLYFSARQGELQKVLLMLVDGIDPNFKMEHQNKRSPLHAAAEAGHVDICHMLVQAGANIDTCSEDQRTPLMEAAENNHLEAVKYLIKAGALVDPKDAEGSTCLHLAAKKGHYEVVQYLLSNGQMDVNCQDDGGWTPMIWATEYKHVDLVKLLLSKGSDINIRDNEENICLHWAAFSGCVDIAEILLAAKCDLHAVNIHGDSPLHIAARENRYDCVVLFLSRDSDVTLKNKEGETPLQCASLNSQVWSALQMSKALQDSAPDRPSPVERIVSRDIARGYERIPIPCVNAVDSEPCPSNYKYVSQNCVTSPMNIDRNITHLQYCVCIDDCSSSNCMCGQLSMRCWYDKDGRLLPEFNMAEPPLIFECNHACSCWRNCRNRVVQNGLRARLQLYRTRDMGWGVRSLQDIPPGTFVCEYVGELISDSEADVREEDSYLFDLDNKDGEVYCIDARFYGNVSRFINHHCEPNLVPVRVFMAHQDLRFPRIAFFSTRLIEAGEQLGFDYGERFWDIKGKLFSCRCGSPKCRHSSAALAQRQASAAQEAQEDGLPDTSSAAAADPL
How it was run: as §1

[7] = system: 21 other methyltransferases (PKMTs and PRMTs); experiment: Selectivity assays against other methyltransferases; assay type: biochemical; settings: compound at 1 μM; any of the 21 enzymes
How it was run: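 Radioactivity-based scintillation proximity format that follows transfer of the 3H-labelled methyl group from SAM to substrate. Test compound at 1 μM, run in duplicate against each methyltransferase. Inhibition expressed as percentage of control enzyme activity.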

[8] = system: MDA-MB-231 cells; experiment: Cytotoxicity assay; assay type: cell-based; settings: 3 days, CCK-8 (Figure S2)
How it was run: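 MDA-MB-231 cells are seeded at 1 × 10^4 cells per well and exposed to test compound at various concentrations for 3 days. Viability is read with CCK-8 following the kit protocol. Values are plotted from triplicate experiments.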

**Q.** With `C=CC(=O)Nc1nc(NC2CCN(C(C)C)CC2)c2cc(OC)c(OCCCN3CCCC3)cc2n1` [Compound 1, N-(4-((1-Isopropylpiperidin-4-yl)amino)-6-methoxy-7-(3-(pyrrolidin-1-yl)propoxy)-quinazolin-2-yl)acrylamide] as the molecule, how does the “reduction of H3K9me2 level in MDA-MB-231 cells” value (“reduction … in MDA-MB-231 cells” for short) [1] read?
**A.** slightly lower potency than UNC0642 and compound 9

**Q.** And the “reduction of H3K9me2 level in K562 cells” value [2]?
**A.** reduced the H3K9me2 level in K562 cells

**Q.** For `C=CC(=O)N(C)c1nc(NC2CCN(C(C)C)CC2)c2cc(OC)c(OCCCN3CCCC3)cc2n1` [Compound 6, N-(4-((1-Isopropylpiperidin-4-yl)amino)-6-methoxy-7-(3-(pyrrolidin-1-yl)propoxy)-quinazolin-2-yl)-N-methylacrylamide], which “covalent modification of G9a (MS-based analysis, in words)” value [3] is on record?
**A.** completely lost its ability to covalently modify G9a

**Q.** With `C=CC(=O)Nc1cc(NC2CCN(C(C)C)CC2)c2cc(OC)c(OCCCN3CCCC3)cc2n1` [Compound 8, N-(4-((1-Isopropylpiperidin-4-yl)amino)-6-methoxy-7-(3-(pyrrolidin-1-yl)propoxy)quinolin-2-yl)acrylamide] as the molecule, how does the “rate of G9a adduct formation compared to GLP adduct” value ([3]; mass spectrometry, 0-120 min, 5 μM G9a or GLP, 50 μM compound) read?
**A.** faster than that of the GLP–compound 8 adduct

**Q.** What about the “fold improved binding affinity to GLP compared to UNC0642” value [4] of the same molecule?
**A.** 1.3 fold

**Q.** What about the “inhibition of G9a compared to GLP” value [5] of the same molecule?
**A.** more effectively inhibited G9a than GLP at all three time points

**Q.** And the “inhibitory activity against G9a with preincubation time” value [5]?
**A.** improved inhibitory activity against G9a and GLP with increased preincubation time

**Q.** And the “inhibitory activity against GLP with preincubation time” value [6]?
**A.** improved inhibitory activity against G9a and GLP with increased preincubation time

**Q.** What about the “inhibition effect against 21 PKMTs and PRMTs” value [7] of the same molecule?
**A.** ≤ 50%

**Q.** And the “reduction … in MDA-MB-231 cells” value [1]?
**A.** effectively reduced the H3K9me2 mark in a concentration- and time-dependent manner; also recorded: improved potency compared to UNC0642 and compound 9

**Q.** What about the “reduction of H3K9me2 level in K562 cells” value [2] of the same molecule?
**A.** reduced the H3K9me2 level in K562 cells; also recorded: much better potency compared to compound 1 and slightly better potency compared to UNC0642

**Q.** What about the “inhibition of cell growth in MDA-MB-231 cells” value [8] of the same molecule?
**A.** more effective than compound 1 and UNC0642 in suppressing the growth of MDA-MB-231 cells

**Q.** For `CCC(=O)Nc1cc(NC2CCN(C(C)C)CC2)c2cc(OC)c(OCCCN3CCCC3)cc2n1` [Compound 9, N-(4-((1-Isopropylpiperidin-4-yl)amino)-6-methoxy-7-(3-(pyrrolidin-1-yl)propoxy)quinolin-2-yl)propionamide], which “covalent modification of G9a (MS-based analysis, in words)” value [3] is on record?
**A.** did not covalently modify G9a

**Q.** What about the “reduction … in MDA-MB-231 cells” value [1] of the same molecule?
**A.** displayed some cellular potency as a reversible inhibitor but was not as potent as compound 8
